Data: ChEMBL document CHEMBL1122183, “Enhanced antitumor properties of 3'-(4-morpholinyl) and 3'-(4-methoxy-1-piperidinyl) derivatives of 3'-deaminodaunorubicin” (1982)
Several values for one entry are separate records, joined by “and”; a condition that tells them apart may be missing. Equal entries are not always repeated.

How the values were obtained:
[1] = organism: Mus musculus; assay: Percentage rate of O2 consumption by liver microsomes and NADPH in the presence compared to the rate in presence of doxorubicin.; format: functional
Procedure, shortened: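 Rate of O2 consumption by liver microsomes with NADPH measured with the analogue at a single drug concentration. Expressed as a percentage of the rate obtained with doxorubicin.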

[2] = system: L1210; assay: Concentration of drug necessary to reduce by 50% the incorporation of tritiated thymidine in the DNA of actively growing L1210 cells; format: functional, Mus musculus; details: read-out: ED50 (the source's name)
Procedure, shortened: (§1)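 Actively growing L1210 cells. Drug first dissolved in Me2SO, giving 1% final Me2SO. Incorporation of [3H]thymidine into DNA and [3H]uridine into RNA measured. ED50 is the drug concentration that reduces incorporation by 50%.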

[3] = system: L1210; assay: Concentration of drug necessary to reduce by 50% the incorporation of tritiated uridine in the RNA of actively growing L1210 cells.; format: functional, Mus musculus; details: read-out: ED50 (the source's name); procedure, shortened: as §1
[4] = system: Nucleic Acid; assay: Thermal denaturation temperature (Tm) of isolated calf thymus helical DNA was measured; format: functional; details: Bos taurus
Procedure, shortened: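 Calf thymus DNA (P) 5.2 × 10^-5 M and drug 5.2 × 10^-6 M in 0.01 M phosphate buffer, pH 7, with EDTA and 5% final Me2SO. ΔTm is Tm of the DNA–drug complex minus Tm of DNA alone. Values <1 are read as insignificant binding.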

[5] = system: P388; assay: Antitumor efficacy at optimal dose of compound was measured against P388 leukemia in mice; format: functional, Mus musculus
Procedure, shortened: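 Mice inoculated ip with P388 cells on day 0, then dosed on days 5, 9 and 13 across a series of doses, under NCI protocols. % T/C is the ratio of mean survival time of treated to untreated mice ×100; T/C >120 taken as active. Values are averages of two tests, or one test where only one was run.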

Row | Structure (SMILES) | EC50 ([2]; Mus musculus, L1210) | EC50 ([3]; Mus musculus, L1210) | EC50 [2] | EC50 [3] | O2 consumption [1] | ΔTm [4] | T/C [5]
1 | COc1cccc2c1C(=O)c1c(O)c3c(c(O)c1C2=O)C[C@@](O)(C(C)=O)C[C@@H]3OC1CC(NC2CCCCC2)C(O)C(C)O1 (stereo partly specified) | 64000 nM | 16000 nM |  |  | 57% | 0.7 °C | 
2 | COc1cccc2c1C(=O)c1c(O)c3c(c(O)c1C2=O)C[C@@](O)(C(C)=O)C[C@@H]3O[C@H]1C[C@H](N)[C@H](O)[C@H](C)O1 [DAUNORUBICIN] | 660 nM | 330 nM |  |  |  |  | 130%
3 | COc1cccc2c1C(=O)c1c(O)c3c(c(O)c1C2=O)C[C@@](O)(C(C)=O)C[C@@H]3OC1CC(N2CCC(OC)CC2)C(O)C(C)O1 (stereo partly specified) | 630 nM | 120 nM |  |  | 82% | 13.3 °C | 199%
4 | COc1cccc2c1C(=O)c1c(O)c3c(c(O)c1C2=O)C[C@@](O)(C(=O)CO)C[C@@H]3O[C@H]1C[C@H](N)[C@H](O)[C@H](C)O1 [DOXORUBICIN] | 1500 nM | 580 nM |  |  | 100% | 13.4 °C | 160%
5 | COc1cccc2c1C(=O)c1c(O)c3c(c(O)c1C2=O)C[C@@](O)(C(C)=O)C[C@@H]3OC1CC(NC2CCOCC2)C(O)C(C)O1 (stereo partly specified) | 2000 nM | 610 nM |  |  | 68% | 4 °C | 136%

Now from value to molecule, other results behind:

Row | EC50 ([2]; Mus musculus, L1210) | EC50 ([3]; Mus musculus, L1210) | EC50 [2] | EC50 [3] | Structure (SMILES) | O2 consumption [1] | ΔTm [4] | T/C [5]
6 | 500 nM | 50 nM |  |  | COc1cccc2c1C(=O)c1c(O)c3c(c(O)c1C2=O)C[C@@](O)(C(C)=O)C[C@@H]3OC1CC(N2CCCCC2)C(O)C(C)O1 (stereo partly specified) | 8% | 16.8 °C | 177%
7 |  |  | 760 nM and 340 nM | 100 nM and 14 nM | COc1cccc2c1C(=O)c1c(O)c3c(c(O)c1C2=O)C[C@@](O)(C(C)=O)C[C@@H]3OC1CC(N2CCOCC2)C(O)C(C)O1 (stereo partly specified) | 25% | 6.1 °C | 166%
8 | 620 nM | 40 nM |  |  | COc1cccc2c1C(=O)c1c(O)c3c(c(O)c1C2=O)C[C@@](O)(C(C)O)C[C@@H]3O[C@H]1C[C@H](N2CCCCC2)[C@H](O)[C@H](C)O1 (stereo partly specified) |  | 12.9 °C | 162%
9 | 580 nM | 80 nM |  |  | COc1cccc2c1C(=O)c1c(O)c3c(c(O)c1C2=O)C[C@@](O)(C(C)O)C[C@@H]3O[C@H]1C[C@H](N2CCC(OC)CC2)[C@H](O)[C@H](C)O1 (stereo partly specified) | 64% | 9.5 °C | 199%
10 | 2200 nM | 530 nM |  |  | COc1cccc2c1C(=O)c1c(O)c3c(c(O)c1C2=O)C[C@@](O)(C(C)O)C[C@@H]3O[C@H]1C[C@H](N2CCOCC2)[C@H](O)[C@H](C)O1 (stereo partly specified) | 29% | 4.1 °C | 153%
